≈ marks a conversion by molar mass, not a printed value.
Experiments:
[1] = Volume of distribution at steady state in Beagle dog at 0.5 mg/kg, iv; type: ADME, organism-based, Canis lupus familiaris; parameters: dose 0.5 mg/kg, route intravenous; conditions: beagle, in vivo, read-out: Vdss
[2] = Oral bioavailability in CD rat at 1 mg/kg administered as suspension; type: ADME, organism-based; conditions: in vivo
In short: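 Rats received an oral suspension of wet bead-milled material (particle size <1 μm), dosed at 1, 10 and 30 mg/kg.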

[3] = Lipophilicity, log D of the compound by chromatographic analysis; type: physicochemical
In short: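 Chromatographic log D measured at pH 7.4.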

[4] = biological target: T1, Solute carrier organic anion transporter family member 1B1 (Homo sapiens, UniProt Q9Y6L6); test: Antagonist activity at OATP1B1 (unknown origin) by [35S]GTPgammaS binding assay; type: functional
T1 sequence (Q9Y6L6 whole entry): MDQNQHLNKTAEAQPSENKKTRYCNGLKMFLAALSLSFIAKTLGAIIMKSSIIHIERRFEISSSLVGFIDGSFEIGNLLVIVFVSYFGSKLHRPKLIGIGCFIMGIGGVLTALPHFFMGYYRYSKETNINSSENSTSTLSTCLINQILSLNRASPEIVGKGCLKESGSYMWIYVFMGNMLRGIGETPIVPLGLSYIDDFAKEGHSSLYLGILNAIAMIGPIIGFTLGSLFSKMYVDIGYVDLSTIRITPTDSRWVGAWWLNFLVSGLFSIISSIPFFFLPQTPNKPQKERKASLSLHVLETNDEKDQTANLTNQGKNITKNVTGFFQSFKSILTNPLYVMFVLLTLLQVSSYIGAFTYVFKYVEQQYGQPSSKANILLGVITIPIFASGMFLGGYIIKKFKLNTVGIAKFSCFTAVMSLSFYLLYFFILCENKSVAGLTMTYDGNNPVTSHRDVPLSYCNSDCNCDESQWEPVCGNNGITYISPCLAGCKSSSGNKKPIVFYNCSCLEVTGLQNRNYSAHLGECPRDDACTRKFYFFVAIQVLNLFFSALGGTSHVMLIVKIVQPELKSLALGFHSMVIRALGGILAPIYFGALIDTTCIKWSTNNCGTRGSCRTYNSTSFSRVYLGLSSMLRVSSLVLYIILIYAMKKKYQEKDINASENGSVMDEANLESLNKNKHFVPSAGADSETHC

[5] = biological target: C-C chemokine receptor type 8 (Homo sapiens, UniProt P51685); test: Antagonist activity at CCR8 receptor (unknown origin) by [35S]GTPgammaS binding assay; type: functional
C-C chemokine receptor type 8, sequence (P51685 whole entry): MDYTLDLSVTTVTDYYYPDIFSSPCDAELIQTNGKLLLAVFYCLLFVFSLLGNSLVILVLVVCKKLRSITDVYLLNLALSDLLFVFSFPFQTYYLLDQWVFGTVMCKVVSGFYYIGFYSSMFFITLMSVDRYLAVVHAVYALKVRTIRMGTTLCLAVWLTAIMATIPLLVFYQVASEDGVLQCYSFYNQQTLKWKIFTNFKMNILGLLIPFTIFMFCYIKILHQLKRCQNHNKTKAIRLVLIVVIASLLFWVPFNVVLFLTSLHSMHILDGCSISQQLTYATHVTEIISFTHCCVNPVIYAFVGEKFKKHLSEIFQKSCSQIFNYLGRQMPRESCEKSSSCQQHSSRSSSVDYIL

[6] = biological target: T2, C-C chemokine receptor type 4 (Homo sapiens, UniProt P51679); test: Antagonist activity at human recombinant CCR4 receptor expressed in CHO cell membranes by [35S]GTPgammaS binding assay; type: functional
T2 sequence (P51679 whole entry): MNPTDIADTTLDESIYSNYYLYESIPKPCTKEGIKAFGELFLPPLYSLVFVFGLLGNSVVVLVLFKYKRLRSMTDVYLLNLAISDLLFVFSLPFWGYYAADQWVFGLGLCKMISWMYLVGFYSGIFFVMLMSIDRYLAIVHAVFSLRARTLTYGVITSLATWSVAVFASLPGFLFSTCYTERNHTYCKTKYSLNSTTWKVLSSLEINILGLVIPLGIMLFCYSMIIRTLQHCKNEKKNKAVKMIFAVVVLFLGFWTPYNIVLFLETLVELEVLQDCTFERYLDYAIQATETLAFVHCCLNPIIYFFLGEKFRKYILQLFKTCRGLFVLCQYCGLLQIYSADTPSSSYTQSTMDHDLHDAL

[7] = Oral bioavailability in CD rat at 30 mg/kg administered as suspension; type: ADME, organism-based; conditions: in vivo
[8] = Stability of the compound in solid state at 40 to 50 degC 75 % relative humidity after 1 month by NMR analysis; conditions: 730.5 h
[9] = biological target: T3, C-X-C chemokine receptor type 3 (Homo sapiens, UniProt P49682); test: Antagonist activity at CXCR3 receptor (unknown origin) by [35S]GTPgammaS binding assay; type: functional
T3 sequence (P49682 whole entry): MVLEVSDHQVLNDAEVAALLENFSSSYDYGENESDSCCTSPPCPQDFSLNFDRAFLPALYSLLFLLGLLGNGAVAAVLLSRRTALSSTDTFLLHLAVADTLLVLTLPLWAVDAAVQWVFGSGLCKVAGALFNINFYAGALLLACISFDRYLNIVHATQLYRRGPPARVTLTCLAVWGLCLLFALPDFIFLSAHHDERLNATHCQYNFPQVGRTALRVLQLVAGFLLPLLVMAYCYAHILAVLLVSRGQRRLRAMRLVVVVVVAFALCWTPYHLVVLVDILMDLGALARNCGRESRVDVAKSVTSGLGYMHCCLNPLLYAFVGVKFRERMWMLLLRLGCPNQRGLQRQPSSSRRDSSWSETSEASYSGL

[10] = test system: Rattus norvegicus; test: Cardiotoxicity in rat at 30 to 300 mg/kg, po; type: toxicity, organism-based; parameters: dose 30-300 mg/kg, route oral; conditions: in vivo
In short: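 Conscious rats were given oral doses of 30, 100 and 300 mg/kg. Body temperature, cardiovascular and electrocardiographic parameters were monitored.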

[11] = Equilibrium solubility of the compound in fasted-state simulated intestinal fluid at pH 6.5 after 24 hrs by HPLC analysis; type: physicochemical
In short: (§1)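 Solid compound was equilibrated 24 h in the stated medium: water, SGF pH 1.6, FeSSIF pH 6.5, FaSSIF pH 6.5 or saline. Dissolved compound was quantified by HPLC.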

[12] = Equilibrium solubility of the compound in saline after 24 hrs by HPLC analysis; type: physicochemical; in short: as §1
[13] = Plasma protein binding in CD rat by equilibrium dialysis technique; type: ADME, cell-free; conditions: read-out: PPB
In short: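 Rapid equilibrium dialysis in CD rat, beagle dog or human plasma, with compound at a nominal 1 μg/mL; n = 3.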

[14] = in vivo; conditions: beagle, dog, iv, 0.5 mg/kg
[15] = test system: Rattus norvegicus; test: Toxicity in rat administered for 7 days; type: organism-based; conditions: in vivo, 168 h
[16] = organism: Oryctolagus cuniculus; test: Cardiotoxicity in rabbit assessed as liability for torsadogenic arrhythmia; type: toxicity
[17] = in vivo; conditions: beagle, dog, iv, 0.5 mg/kg; remark: listed apart in the source
[18] = biological target: Acetylcholine receptor subunit alpha (Homo sapiens) (UniProt P02708); test: Antagonist activity at nAChR alpha1 (unknown origin) by [35S]GTPgammaS binding assay; type: functional
Acetylcholine receptor subunit alpha (Homo sapiens), sequence (P02708 whole entry): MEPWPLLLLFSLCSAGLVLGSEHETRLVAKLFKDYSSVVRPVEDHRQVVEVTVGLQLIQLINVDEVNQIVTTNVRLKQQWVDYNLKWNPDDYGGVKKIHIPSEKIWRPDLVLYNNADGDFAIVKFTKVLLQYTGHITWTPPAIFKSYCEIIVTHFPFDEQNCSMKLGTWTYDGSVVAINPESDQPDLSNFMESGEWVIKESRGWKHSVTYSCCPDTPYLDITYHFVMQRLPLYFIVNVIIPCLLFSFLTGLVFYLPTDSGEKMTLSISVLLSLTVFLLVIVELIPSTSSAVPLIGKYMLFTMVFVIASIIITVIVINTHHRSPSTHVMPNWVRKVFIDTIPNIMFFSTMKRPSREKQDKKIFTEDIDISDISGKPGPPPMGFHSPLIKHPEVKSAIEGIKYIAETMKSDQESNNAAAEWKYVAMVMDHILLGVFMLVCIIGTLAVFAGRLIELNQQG

[19] = Chemical stability of the compound in PBS using MeOH at pH 7.4 by NMR analysis; type: physicochemical; conditions: buffer
[20] = biological target: T4, C-C chemokine receptor type 1 (Homo sapiens, UniProt P32246); test: Antagonist activity at CCR1 receptor (unknown origin) by [35S]GTPgammaS binding assay; type: functional
T4 sequence (P32246 whole entry): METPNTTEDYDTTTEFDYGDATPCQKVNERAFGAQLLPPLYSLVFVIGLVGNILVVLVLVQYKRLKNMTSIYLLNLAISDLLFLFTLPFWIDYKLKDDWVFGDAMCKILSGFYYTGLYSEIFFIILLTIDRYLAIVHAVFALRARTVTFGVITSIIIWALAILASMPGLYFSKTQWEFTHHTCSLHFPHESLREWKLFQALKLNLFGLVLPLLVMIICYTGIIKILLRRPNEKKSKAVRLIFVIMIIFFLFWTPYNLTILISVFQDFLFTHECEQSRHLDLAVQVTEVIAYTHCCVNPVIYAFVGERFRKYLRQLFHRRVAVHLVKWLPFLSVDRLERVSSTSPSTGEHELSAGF

COc1cccc2c1c(NS(=O)(=O)c1ccc(Cl)s1)nn2Cc1cccc(CNC(=O)C(C)(C)O)c1
Vd [1]: 2.2 L/kg
bioavailability [2]: 53%
chromatographic logD [3]: 4.3
IC50 [4]: 398 nM
IC50 [5]: > 10000 nM
IC50 [6]: 39.8 nM
bioavailability [7]: 101%
Stability [8]: Stable
IC50 [9]: > 10000 nM
Activity [10]: Non-toxic
solubility thermodynamic at 24 h [11]: 10 µg/mL (≈ 18.2 µM)
solubility thermodynamic at 24 h [12]: 73 µg/mL (≈ 133 µM)
fraction unbound [13]: ≤ 0.01
half-life [14]: 2.6 h
Activity [15]: Non-toxic
Activity [16]: Non-toxic
clearance [17]: 9 mL/min/kg
pXC50 [18]: 5.1
Stability [19]: Unstable
IC50 [20]: > 10000 nM

Source: ChEMBL document CHEMBL2321840, “Synthesis and structure-activity relationships of indazole arylsulfonamides as allosteric CC-chemokine receptor 4 (CCR4) antagonists” (J Med Chem, 2013)
